The text below walks through data of ChEMBL document CHEMBL3596109, “In vitro antiplasmodial activity of triazole-linked chloroquinoline derivatives synthesized from 7-chloro-N-(prop-2-yn-1-yl)quinolin-4-amine” (Bioorg Med Chem, 2015).

In assay [1] the test system is Plasmodium falciparum. The assay is described as follows: Antiplasmodial activity against chloroquine-resistant asexual erythrocytic stage of Plasmodium falciparum Dd2 assessed as parasite growth inhibition by parasite lactate dehydrogenase assay. The class given is functional, organism-based. Summed up: (§1)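 Asexual erythrocytic cultures were maintained continuously by a modified Trager–Jensen method. Samples came from 20 mg/mL DMSO stocks and were serially diluted 2-fold in complete medium over 10 concentrations, from 100 µg/mL down to 0.20 µg/mL; some started at 1000 µg/mL. Reference drugs started at 100 ng/mL. Read-out was modified pLDH. IC50 came from full dose-response curves, run in triplicate on two occasions.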

The test system of assay [2] is Plasmodium falciparum. The assay is described as follows: Antiplasmodial activity against chloroquine-sensitive asexual erythrocytic stage of Plasmodium falciparum NF54 assessed as parasite growth inhibition by parasite lactate dehydrogenase assay. The class given is functional, organism-based. Summed up:
as §1

Assay [3] deals with Plasmodium falciparum. The assay is described as follows: Resistance index, ratio of IC50 for chloroquine-resistant asexual erythrocytic stage of Plasmodium falciparum Dd2 to IC50 for chloroquine-sensitive asexual erythrocytic stage of Plasmodium falciparum NF54. The class given is functional.
The test system of assay [4] is Plasmodium falciparum. Briefly: Potency index, ratio of chloroquine IC50 to compound IC50 for chloroquine-resistant asexual erythrocytic stage of Plasmodium falciparum Dd2.

By IC50 is commonly meant the concentration needed to halve the response being measured.

Where only a bound is given, the exact number is not on record here.

`Clc1ccc2c(NCc3cn(CCN4CCCCC4)nn3)ccnc2c1`: the 50% inhibitory concentration (IC50) in assay [1] is 0.0516 µM; in assay [2], 0.0102 µM. For the same compound, the “Ratio IC50” value in assay [3] was 5.1; in assay [4] it was 3.

Turning to `Clc1ccc2c(NCc3cn(CCCN4CCCCC4)nn3)ccnc2c1`, the half-maximal inhibitory concentration (IC50) in assay [1] is 0.0089 µM; in assay [2], 0.123 µM. Also, in assay [3], the “Ratio IC50” value came out at 14.

Turning to `C[C@H]1[C@H](OC(=O)CCC(=O)O)O[C@@H]2O[C@@]3(C)CC[C@H]4[C@H](C)CC[C@@H]1[C@@]24OO3` [ARTESUNATE], the IC50 in assay [1] is 0.0242 µM; in assay [2] it was below 0.0052 µM. The “Ratio IC50” value in assay [3] was 4.6.

With `Clc1ccc2c(NCc3cn(CCCN4CCCC4)nn3)ccnc2c1`, the IC50 turned out to be 0.0184 µM in assay [1] and 0.149 µM in assay [2]. In addition, in assay [3], the “Ratio IC50” value is recorded as 8.1.

On to `CN(CCCn1cc(CNc2ccnc3cc(Cl)ccc23)nn1)Cc1ccccc1`, for which the figures for the half-maximal inhibitory concentration (IC50) in assay [1] and in assay [2] were 0.0508 µM and 0.015 µM, respectively. Also, the “Ratio IC50” value was 3.4 in assay [3] and 3 in assay [4].

Regarding `Clc1ccc2c(NCc3cn(CCN4CCCC4)nn3)ccnc2c1`, the half-maximal inhibitory concentration (IC50) was 0.0693 µM in assay [1] and 0.0162 µM in assay [2]. Besides, the entries for the “Ratio IC50” value in assay [3] and in assay [4] were 4.3 and 3, respectively.

Consider `CN(CCn1cc(CNc2ccnc3cc(Cl)ccc23)nn1)Cc1ccccc1`, for which the values for the half-inhibitory concentration (IC50) in assay [1] and in assay [2] were 0.151 µM and 0.216 µM, respectively. The “Ratio IC50” value in assay [3] is on record as 1.4.

Regarding `Clc1ccc2c(NCc3cn(CCCN4c5ccccc5CCc5ccccc54)nn3)ccnc2c1`, the IC50 in assay [1] was 0.0741 µM; in assay [2] it was 0.0643 µM. Further, the “Ratio IC50” value in assay [3] worked out at 1.2; in assay [4], 3.

Consider `CCN(CC)CCn1cc(CNc2ccnc3cc(Cl)ccc23)nn1`, for which the IC50 came out at 0.0535 µM in assay [1] and 0.0098 µM in assay [2]. The “Ratio IC50” value in assay [3] was 5.5; in assay [4], 3.

Regarding `Clc1ccc2c(NCc3cn(CCN4CCOCC4)nn3)ccnc2c1`, the IC50 was determined as 1.3 µM in assay [1] and 1.76 µM in assay [2]. The “Ratio IC50” value in assay [3] turned out to be 1.4.

In the case of `CN(CCn1cc(CNc2ccnc3cc(Cl)ccc23)nn1)c1ccccc1`, the results for the half-maximal inhibitory concentration (IC50) in assay [1] and in assay [2] were 0.38 µM and 0.492 µM, respectively. Moreover, the “Ratio IC50” value in assay [3] was 1.3.

Turning to `Clc1ccc2c(NCc3cn(CCCN4CCOCC4)nn3)ccnc2c1`, the IC50 in assay [1] was 0.0777 µM; in assay [2] it was 0.261 µM. Further, in assay [3], the “Ratio IC50” value is 3.3.

As to `CCN(CC)CCCn1cc(CNc2ccnc3cc(Cl)ccc23)nn1`, the concentration for half-maximal inhibition (IC50) in assay [1] was determined as 1.98 µM; in assay [2], 5.33 µM. Besides, the “Ratio IC50” value in assay [3] was found to be 2.7.

On to `CN(CCCn1cc(CNc2ccnc3cc(Cl)ccc23)nn1)c1ccccc1`, for which the IC50 amounted to 0.165 µM in assay [1] and 0.305 µM in assay [2]. In assay [3], the “Ratio IC50” value was determined as 1.8.

For `Clc1ccc2c(NCc3cn(CCCN(Cc4ccccc4)Cc4ccccc4)nn3)ccnc2c1`, the IC50 in assay [1] came to 0.114 µM; in assay [2] it was 2.24 µM. In assay [3], the “Ratio IC50” value was determined as 20.

Turning to `Clc1ccc2c(NCc3cn(CCN(Cc4ccccc4)Cc4ccccc4)nn3)ccnc2c1`, the half-inhibitory concentration (IC50) in assay [1] was 0.0786 µM; in assay [2] it was 0.14 µM. Besides, the entries for the “Ratio IC50” value in assay [3] and in assay [4] were 0.6 and 3, respectively.
